Reference: ChEMBL document CHEMBL1811834, “Synthesis and antimalarial activity of new heterocyclic hybrids based on chloroquine and thiazolidinone scaffolds” (Bioorg Med Chem, 2011)
pIC50: −log10 of the molar value.

Tests used:
J774 [1] = assay: Cytotoxicity against mouse macrophage J774 cells at 19 uM after 24 hrs by MTT assay; type: cell-based; details: j774, 24 h
Procedure, shortened: (§1)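 5 × 10⁴ cells/well were exposed to compound for 24 h. Medium was then removed and MTT (0.4 mg/mL in PBS) added for 1 h. Crystals were dissolved in DMSO and read at 595 nm. % toxicity = (OD control − OD compound)/OD control × 100.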

HepG2 [2] = assay: Cytotoxicity against human HepG2 cells at 19 uM after 24 hrs by MTT assay; type: cell-based; details: hepg2, 24 h; procedure, shortened: as §1
[3] = Inhibition of beta-hematine formation after 18 to 24 hrs by ferriprotoporphyrin 9 biomineralization inhibition test; type: functional
Procedure, shortened: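 Haemin chloride (0.5 mg/mL, freshly dissolved in DMSO) was mixed with 10 mg/mL compound solution or solvent in 0.5 M sodium acetate pH 4.4 and incubated 18–24 h at 37 °C. IC₅₀ is the mean of two experiments in triplicate.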

Plasmodium berghei = assay: Antimalarial activity against Plasmodium berghei str. ANKA infected in NMRI mouse at 10 mg/kg/day, ip for three days measured on day 4 by Giemsa staining; type: functional; details: route intraperitoneal
Procedure, shortened: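 NMRI male mice (20 ± 2 g, groups of five) inoculated on day 0 with 2 × 10⁷ RBCs infected with P. berghei ANKA erythrocytic stages. Two hours later, i.p. dosing at 10 mg/kg/day in DMSO, continued days 1–3.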

Plasmodium falciparum [4] = assay: Antimalarial activity against erythrocytic stage chloroquine-sensitive Plasmodium falciparum 3D7 after 48 hrs by fluorescence spectrophotometer; type: functional, organism-based; details: 3D7, 48 h
HepG2 [5] = assay: Cytotoxicity against human HepG2 cells at 23 uM after 24 hrs by MTT assay; type: cell-based; details: hepg2, 24 h
Plasmodium falciparum [6] = assay: Antimalarial activity against erythrocytic stage multidrug-resistant Plasmodium falciparum Dd2 after 48 hrs by fluorescence spectrophotometer; type: functional, organism-based; details: Dd2, 48 h
J774 [7] = assay: Cytotoxicity against mouse macrophage J774 cells at 23 uM after 24 hrs by MTT assay; type: cell-based; details: j774, 24 h
HepG2 [8] = assay: Cytotoxicity against human HepG2 cells at 37 uM after 24 hrs by MTT assay; type: cell-based; details: hepg2, 24 h; procedure, shortened: as §1
J774 [9] = assay: Cytotoxicity against mouse macrophage J774 cells at 37 uM after 24 hrs by MTT assay; type: cell-based; details: j774, 24 h; procedure, shortened: as §1

Compound | Activity (J774 [1]) | Activity (HepG2 [2]) | pIC50 [3] | inhibition in vivo at 10 mg/kg/day (Plasmodium berghei) | pIC50 (Plasmodium falciparum [4]) | Activity (HepG2 [5]) | pIC50 (Plasmodium falciparum [6]) | Activity (J774 [7]) | Activity (HepG2 [8]) | Activity (J774 [9])
CCN(CC)CCCC(C)Nc1ccnc2cc(Cl)ccc12 (stereo not given) [CHLOROQUINE] | 0% | 0% | 4.65 | 100% | – | – | – | – | – | –
O=C1CSC(c2ccc3c(c2)OCO3)N1CCNc1ccnc2cc(Cl)ccc12 (stereo not given) | – | – | 4.23 | – | 6.29 | 25.53% | 6.12 | 47.93% | – | –
Clc1ccc2c(NCc3ccccc3)ccnc2c1 | – | – | 4.33 | 25% | 6.52 | – | 6.48 | – | 46.58% | 0%
